ChEMBL document CHEMBL4190252, “Synthesis, antitumor activity and CDK1 inhibiton of new thiazole nortopsentin analogues” (Eur J Med Chem, 2017)
The source made the active and inactive calls. The calls are words filed in the database; no cut-off is given here.

Key:
MCF7 [1] = experiment: Induction of apoptosis in human MCF7 cells assessed as viable cells at 5 x 10^-8 M after 72 hrs by Annexin V/propidium iodide double staining-based flow cytometry (reference value: 98.9%); type: functional; settings: MCF7, 72 h, read-out: Activity
In short: (§1)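 MCF-7 cells were grown in RPMI with 10% FBS, 2 mM L-glutamine and antibiotics at 37 °C in 5% CO2. They were seeded at 2.0 x 10^5 cells/cm2 in triplicate, left to adhere overnight, then treated for 72 h; DMSO 0.1% served as vehicle. Trypsinised cells at 2.0 x 10^5/mL were stained with annexin V-FITC and PI for 15 min at room temperature in the dark. At least 1.0 x 10^4 cells were gated into viable, early apoptotic, late apoptotic and necrotic quadrants.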

CCRF-CEM = experiment: Growth inhibition of human CCRF-CEM cells incubated for 48 hrs by sulforhodamine B assay; type: functional
In short: (§2)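 NCI full panel screen: five 10-fold dilutions (10^-4–10^-8 M). GI50 is the molar concentration giving 50% inhibition of net cell growth.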

K562 = experiment: Growth inhibition of human K562 cells incubated for 48 hrs by sulforhodamine B assay; type: functional; settings: K562, 48 h; in short: as §2
MOLT-4 = experiment: Growth inhibition of human MOLT4 cells incubated for 48 hrs by sulforhodamine B assay; type: functional; settings: MOLT-4, 48 h; in short: as §2
RPMI-8226 = experiment: Growth inhibition of human RPMI8226 cells incubated for 48 hrs by sulforhodamine B assay; type: functional; settings: RPMI-8226, 48 h; in short: as §2
SR = experiment: Growth inhibition of human SR cells incubated for 48 hrs by sulforhodamine B assay; type: functional
In short: (§3)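 NCI full-panel human tumour cell screen. Cells were exposed to five 10-fold dilutions from 10^-4 to 10^-8 M. GI50 is the molar concentration giving 50% inhibition of net cell growth, and a mean graph midpoint was calculated across the panel.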

A549 = experiment: Growth inhibition of human A549/ATCC cells incubated for 48 hrs by sulforhodamine B assay; type: functional; settings: A549, 48 h; in short: as §2
EKVX = experiment: Growth inhibition of human EKVX cells incubated for 48 hrs by sulforhodamine B assay; type: functional; in short: as §2
HOP-62 = experiment: Growth inhibition of human HOP62 cells incubated for 48 hrs by sulforhodamine B assay; type: functional; settings: HOP-62, 48 h; in short: as §2
HOP-92 = experiment: Growth inhibition of human HOP92 cells incubated for 48 hrs by sulforhodamine B assay; type: functional; settings: HOP-92, 48 h; in short: as §2
NCI-H23 = experiment: Growth inhibition of human NCI-H23 cells incubated for 48 hrs by sulforhodamine B assay; type: functional; settings: NCI-H23, 48 h; in short: as §2
COLO 205 = experiment: Growth inhibition of human COLO205 cells incubated for 48 hrs by sulforhodamine B assay; type: functional; settings: COLO 205, 48 h; in short: as §2
HT-29 = experiment: Growth inhibition of human HT-29 cells incubated for 48 hrs by sulforhodamine B assay; type: functional; settings: HT-29, 48 h; in short: as §2
KM12 = experiment: Growth inhibition of human KM12 cells incubated for 48 hrs by sulforhodamine B assay; type: functional; settings: KM12, 48 h; in short: as §2
SF-268 = experiment: Growth inhibition of human SF268 cells incubated for 48 hrs by sulforhodamine B assay; type: functional; settings: SF-268, 48 h; in short: as §2
SF-295 = experiment: Growth inhibition of human SF295 cells incubated for 48 hrs by sulforhodamine B assay; type: functional; settings: SF-295, 48 h; in short: as §2
SNB-19 = experiment: Growth inhibition of human SNB19 cells incubated for 48 hrs by sulforhodamine B assay; type: functional; settings: SNB-19, 48 h; in short: as §3
SNB-75 = experiment: Growth inhibition of human SNB75 cells incubated for 48 hrs by sulforhodamine B assay; type: functional; settings: SNB-75, 48 h; in short: as §3
M14 = experiment: Growth inhibition of human M14 cells incubated for 48 hrs by sulforhodamine B assay; type: functional; settings: M14, 48 h; in short: as §2
UACC-62 = experiment: Growth inhibition of human UACC62 cells incubated for 48 hrs by sulforhodamine B assay; type: functional; settings: UACC-62, 48 h; in short: as §3
OVCAR-3 = experiment: Growth inhibition of human OVCAR3 cells incubated for 48 hrs by sulforhodamine B assay; type: functional; settings: OVCAR-3, 48 h; in short: as §2
OVCAR-8 = experiment: Growth inhibition of human OVCAR8 cells incubated for 48 hrs by sulforhodamine B assay; type: functional; settings: OVCAR-8, 48 h; in short: as §2
786-0 = experiment: Growth inhibition of human 786-0 cells incubated for 48 hrs by sulforhodamine B assay; type: functional; settings: 786-0, 48 h; in short: as §2
A498 = experiment: Growth inhibition of human A498 cells incubated for 48 hrs by sulforhodamine B assay; type: functional; settings: A498, 48 h; in short: as §2
ACHN = experiment: Growth inhibition of human ACHN cells incubated for 48 hrs by sulforhodamine B assay; type: functional; in short: as §2
UO-31 = experiment: Growth inhibition of human UO31 cells incubated for 48 hrs by sulforhodamine B assay; type: functional; settings: UO-31, 48 h; in short: as §3
PC-3 = experiment: Growth inhibition of human PC3 cells incubated for 48 hrs by sulforhodamine B assay; type: functional; settings: PC-3, 48 h; in short: as §2
Hs-578T = experiment: Growth inhibition of human Hs 578T cells incubated for 48 hrs by sulforhodamine B assay; type: functional; in short: as §2
MCF7 [2] = experiment: Cell cycle arrest in human MCF7 cells assessed as increase in accumulation at G2/M phase at GI50 concentration after 48 hrs by propidium iodide-staining based flow cytometry; type: functional
In short: (§4)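 Cells were trypsinized, washed in cold PBS, and 1 x 10^6 cells stained with 20 µg/ml PI plus 200 µg/ml RNase for 30 min at room temperature in the dark. At least 1x 10^4 cells were analysed by flow cytometry. Mean±SD of three experiments in triplicate.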

MCF7 [3] = experiment: Cell cycle arrest in human MCF7 cells assessed as reduction in accumulation at S phase at GI50 concentration after 48 hrs by propidium iodide-staining based flow cytometry; type: functional; in short: as §4
MCF7 [4] = experiment: Cell cycle arrest in human MCF7 cells assessed as reduction in accumulation at G0/G1 phase at GI50 concentration after 48 hrs by propidium iodide-staining based flow cytometry; type: functional; in short: as §4
MCF7 [5] = experiment: Cell cycle arrest in human MCF7 cells assessed as accumulation at G2/M phase at GI50 concentration after 48 hrs by propidium iodide-staining based flow cytometry; type: functional; in short: as §4
Caco-2 = experiment: Cytotoxicity against human Caco2 cells assessed as reduction in cell viability after 72 hrs by MTT assay; type: cell-based; settings: caco-2, 72 h
In short: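 Caco-2 cells grown in RPMI with 10% FBS and L-glutamine, then treated 15 days after confluence, once differentiated into normal intestinal-like cells. Seeded at 2 × 10^4 cells/well and exposed 72 h to 5–100 µM, DMSO 0.1% vehicle. MTT 2 h at 37 °C, formazan in DMSO, absorbance 570 nm. Vehicle control = 100%; LC50 from viability-versus-concentration plot. At least three experiments in triplicate.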

MCF7 [6] = experiment: Induction of apoptosis in human MCF7 cells assessed as early apoptotic cells at 2 x 10^-6 M after 72 hrs by Annexin V/propidium iodide double staining-based flow cytometry (reference value: 1%); type: functional; in short: as §1
MCF7 [7] = experiment: Induction of apoptosis in human MCF7 cells assessed as necrotic cells at 2 x 10^-6 M after 72 hrs by Annexin V/propidium iodide double staining-based flow cytometry (reference value: 0.1%); type: functional; in short: as §1
MCF7 [8] = experiment: Cell cycle arrest in human MCF7 cells assessed as accumulation at G0/G1 phase at GI50 concentration after 48 hrs by propidium iodide-staining based flow cytometry (reference value: 63.5%); type: functional; in short: as §4

| Structure (SMILES) | GI50 (K562) | GI50 (SR) | GI50 (A549) | GI50 (EKVX) | GI50 (HOP-62) | GI50 (HOP-92) | GI50 (NCI-H23) | GI50 (COLO 205) | GI50 (HT-29) | GI50 (KM12) | GI50 (SF-295) | GI50 (SNB-19) | GI50 (SNB-75) | GI50 (M14) | GI50 (UACC-62) | GI50 (OVCAR-3) | GI50 (OVCAR-8) | GI50 (786-0) | GI50 (A498) | GI50 (ACHN) | other results |
| --- | --- | --- | --- | --- | --- | --- | --- | --- | --- | --- | --- | --- | --- | --- | --- | --- | --- | --- | --- | --- | --- |
| COCCn1cc(-c2nc(-c3c[nH]c4ncccc34)cs2)c2cc(OC)ccc21 | 4.79 µM | 1.28 µM | 4.41 µM | 0.07 µM | 2.12 µM | 0.99 µM | 1.63 µM | 5.03 µM | 4.31 µM | 0.16 µM | 2.7 µM | 9.71 µM | 1.1 µM | 5.82 µM | 5.98 µM | 4.66 µM | 4.11 µM | 3.44 µM | 1.87 µM | 3.08 µM | viability at 0.05 µM (MCF7 [1]): 45.8%; GI50 (CCRF-CEM): 6.7 µM; GI50 (MOLT-4): 6.02 µM; GI50 (RPMI-8226): 7.09 µM; GI50 (SF-268): 4.42 µM; GI50 (UO-31): 2.31 µM; GI50 (PC-3): 4.22 µM; GI50 (Hs-578T): 2.07 µM; Activity (MCF7 [2]): Active; Activity (MCF7 [3]): Active; Activity (MCF7 [4]): Active; Activity (MCF7 [5]): >50%; LC50 (Caco-2): < 100 µM |
| COCCn1cc(-c2csc(-c3c[nH]c4ccc(Br)cc34)n2)c2cccnc21 | 3.6 µM | 3.25 µM | 6.89 µM | 2.05 µM | 7.98 µM | 4.39 µM | 3.21 µM | 3.22 µM | 3.36 µM | 2.74 µM | 2.83 µM | 12.2 µM | 4.72 µM | 3.27 µM | 4.2 µM | 3.9 µM | 5.35 µM | 4.03 µM | 3.02 µM | 3.04 µM | GI50 (MOLT-4): 3.87 µM; GI50 (RPMI-8226): 5.14 µM; GI50 (UO-31): 3.1 µM; GI50 (PC-3): 3.68 µM; GI50 (Hs-578T): 4.44 µM; Activity (MCF7 [6]): 36.3%; Activity (MCF7 [7]): 0.1%; LC50 (Caco-2): 83.3 µM; Activity (MCF7 [8]): 9% |
| COCCn1cc(-c2csc(-c3c[nH]c4ccccc34)n2)c2cccnc21 | 2.8 µM | 3.02 µM | 7.1 µM | 2 µM | 2.82 µM | 14.9 µM | 4.58 µM | 2.66 µM | 3.19 µM | 0.76 µM | 3.35 µM | 16.2 µM | 1.43 µM | 3.22 µM | 4.58 µM | 2.94 µM | 8 µM | 6.25 µM | 3.03 µM | 5.6 µM | GI50 (CCRF-CEM): > 100 µM; GI50 (SF-268): 6.98 µM; GI50 (UO-31): 4.15 µM; GI50 (PC-3): 6.81 µM; GI50 (Hs-578T): 9.14 µM; Activity (MCF7 [6]): 46.5%; Activity (MCF7 [7]): 0.1%; Activity (MCF7 [2]): Active; Activity (MCF7 [3]): Active; Activity (MCF7 [4]): Active; LC50 (Caco-2): 71.4 µM |
| COCCn1cc(-c2csc(-c3c[nH]c4ccc(F)cc34)n2)c2cccnc21 | 2.12 µM | 3.24 µM | 4.51 µM | 1.98 µM | 2.02 µM | 6.29 µM | 3.88 µM | 2.69 µM | 2.9 µM | 1.77 µM | 3.2 µM | 98 µM | 2.97 µM | 3.14 µM | 6.78 µM | 3.34 µM | 4.1 µM | 5.12 µM | 3.26 µM | 5.27 µM | GI50 (MOLT-4): 5.56 µM; GI50 (SF-268): 7.67 µM; GI50 (UO-31): 4.41 µM; GI50 (PC-3): 5.06 µM; GI50 (Hs-578T): 8.82 µM; Activity (MCF7 [6]): 29.2%; Activity (MCF7 [7]): 0.1%; Activity (MCF7 [2]): Active; Activity (MCF7 [3]): Active; Activity (MCF7 [4]): Active; LC50 (Caco-2): 96.1 µM |
